The text below walks through data of ChEMBL document CHEMBL3351274, “Sensitization of tumor necrosis factor-related apoptosis-inducing ligand (TRAIL)-resistant primary prostate cancer cells by isoegomaketone from Perilla frutescens” (J Nat Prod, 2014).

SMILES strings stand for the structures. Active and inactive are the calls of the source. The calls are words filed in the database; no cut-off is given here.

Experiment [1] can be described thus: Induction of apoptosis in human RC-58T/h/SA#4 cells assessed as Bcl-2 activation at 20 uM after 24 hrs by immunoblotting analysis relative to untreated control. The format is functional. The procedure, abridged: (§1)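 Cells grown in DMEM/10% FBS at 37 °C, 5% CO2, then treated 24 h with compound (20 μM) with or without TRAIL (100 ng/mL). Whole lysates were used for Bax and Bcl-2. Cytosolic and mitochondrial fractions were prepared with a mitochondria isolation kit for AIF and cytochrome c. Blotting used 10 μg protein/lane, 12% SDS-PAGE, nitrocellulose, overnight primary antibody at 4 °C and ECL detection.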
(A western blot detects proteins with antibodies after separation by electrophoresis.)

The nature of experiment [2]: Sensitization of TRAIL-induced apoptosis in human RC-58T/h/SA#4 cells assessed as AIF level in cytosol at 20 uM after 24 hrs by immunoblotting analysis relative to untreated control. The class given is functional. The procedure, abridged:
(§2)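 Cells given 20 μM compound and/or 100 ng/mL TRAIL for 24 h. Mitochondrial and cytosolic fractions prepared with a mitochondria isolation kit. Fractions resolved by 12% SDS-PAGE at 10 μg/lane and immunoblotted with anti-cytochrome c or anti-AIF overnight at 4 °C, then HRP secondary and ECL detection.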

The nature of experiment [3]: Induction of apoptosis in human RC-58T/h/SA#4 cells assessed as cytochrome C level in cytosol at 20 uM after 24 hrs by immunoblotting analysis relative to untreated control. The format is functional. The procedure, abridged:
as §1

Experiment [4] in a line: Sensitization of TRAIL-induced apoptosis in human RC-58T/h/SA#4 cells assessed as cytochrome C level in cytosol at 20 uM after 24 hrs by immunoblotting analysis relative to untreated control. The format is functional. The procedure, abridged: as §2
A short description of experiment [5]: Induction of apoptosis in human RC-58T/h/SA#4 cells assessed as DR4 expression at 10 uM after 24 hrs by immunoblotting analysis relative to untreated control. The class given is functional.
Experiment [6] is described as follows: Induction of apoptosis in human RC-58T/h/SA#4 cells assessed as DR4 expression at 40 uM after 24 hrs by immunoblotting analysis relative to untreated control. The format is functional.
A short description of experiment [7]: Induction of apoptosis in human RC-58T/h/SA#4 cells assessed as DR5 expression at 5 uM after 24 hrs by immunoblotting analysis relative to untreated control. The format is functional.
Experiment [8] can be described thus: Induction of apoptosis in human RC-58T/h/SA#4 cells assessed as DR4 expression at 20 uM after 12 hrs by immunoblotting analysis relative to untreated control. The format is functional.
The nature of experiment [9]: Induction of apoptosis in human RC-58T/h/SA#4 cells assessed as DR4 expression at 20 uM after 18 hrs by immunoblotting analysis relative to untreated control. The format is functional.
Experiment [10] in a line: Induction of apoptosis in human RC-58T/h/SA#4 cells assessed as DR4 expression at 20 uM after 24 hrs by immunoblotting analysis relative to untreated control. The format is functional.
A short description of experiment [11]: Sensitization of TRAIL-induced apoptosis in human RC-58T/h/SA#4 cells assessed as PARP cleavage at 20 uM after 24 hrs by immunoblotting analysis relative to untreated control. The class given is functional. Summed up: (§3)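 Cells seeded at 5 × 10^4 cells/mL and cultured 24 h, then given 20 μM compound and/or 100 ng/mL TRAIL for 24 h. Whole-cell lysate made in Tris/NaCl/EDTA/NaF/pyrophosphate/PMSF/aprotinin buffer, 30 min on ice, protein measured by BCA. 12% SDS-PAGE at 10 μg/lane, nitrocellulose blot, primary antibodies (caspase-3, -8, -9, Bax, Bcl-2, PARP) overnight at 4 °C, HRP secondary, ECL.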

The species entered for experiment [12] is Homo sapiens. The experiment is described as follows: Induction of apoptosis in human RC-58T/h/SA#4 cells assessed as p53 expression after 3 to 24 hrs by immunoblotting analysis relative to untreated control. The class given is functional, cell-based. Summed up: (§4)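 RC-58T/h/SA#4 cells seeded at 5 × 10^4 cells/mL and cultured 24 h, then given compound across a concentration series or at fixed dose over a time course. Lysates were quantified by BCA. 10 μg protein/lane run on 12% SDS-PAGE and transferred to nitrocellulose. Blots probed for p53, CHOP and β-actin with HRP secondary and ECL.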

Experiment [13] in a line: Induction of apoptosis in human RC-58T/h/SA#4 cells assessed as p53 expression at 10 uM after 24 hrs by immunoblotting analysis relative to untreated control. The class given is functional. Summed up: as §4
Experiment [14] can be described thus: Induction of apoptosis in human RC-58T/h/SA#4 cells assessed as CHOP expression at 5 uM after 24 hrs by immunoblotting analysis relative to untreated control. The class given is functional. The procedure, abridged: as §4
Experiment [15] is described as follows: Induction of apoptosis in human RC-58T/h/SA#4 cells assessed as CHOP expression at 40 uM after 24 hrs by immunoblotting analysis relative to untreated control. The format is functional. Summed up: as §4
A short description of experiment [16]: Induction of apoptosis in human RC-58T/h/SA#4 cells assessed as CHOP expression at 20 uM after 18 hrs by immunoblotting analysis relative to untreated control. The format is functional. The procedure, abridged:
as §4

Experiment [17] can be described thus: Induction of ROS generation in human RC-58T/h/SA#4 cells at 10 uM after 30 mins by flow cytometry (reference value: 1.9%). The format is functional.
Experiment [18] is described as follows: Induction of ROS generation in human RC-58T/h/SA#4 cells at 40 uM after 30 mins by flow cytometry (reference value: 1.9%). The format is functional.
Experiment [19] is filed under the species Homo sapiens. The experiment is described as follows: Sensitization of TRAIL-induced cytotoxicity against human RC-58T/h/SA#4 cells assessed as cell viability at 5 to 20 uM after 24 hrs by SRB assay. The format is functional, cell-based. The procedure, abridged: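 Cells seeded at 5 × 10^4 cells/mL, grown in DMEM with 10% FBS, and given the compound with or without 100 ng/mL TRAIL for 24 h at 37 °C, 5% CO2. RWPE-1 tested at 20 μM. Cells fixed in 12% TCA for 1 h at 4 °C, stained 1 h with 0.4% SRB, washed in 1% acetic acid, dye dissolved in 10 mM Tris and absorbance read. Three experiments, means ± SD.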
In general terms: The SRB assay estimates cell density from bound dye.

The species named for experiment [20] is Homo sapiens. Kind of experiment: Sensitization of TRAIL-induced apoptosis in human RC-58T/h/SA#4 cells at 20 uM after 24 hrs by annexin-V/propidium iodide staining-based flow cytometry relative to control. The format is functional, cell-based. Summed up:
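RC-58T/h/SA#4 cells seeded at 1 × 10^5 cells/mL in 6-well plates and given 20 μM compound and/or 100 ng/mL TRAIL for 24 h. Cells washed in ice-cold PBS, labelled with annexin V Alexa Fluor 488 for 30 min at 4 °C in the dark, then with PI. Annexin V-positive fraction counted by flow cytometry; three independent experiments, means ± SD, Student's t-test.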

A short description of experiment [21]: Sensitization of TRAIL-induced apoptosis in human RC-58T/h/SA#4 cells assessed as Bax activation at 20 uM after 24 hrs by immunoblotting analysis relative to untreated control. The format is functional. Summed up:
as §3

Experiment [22] can be described thus: Sensitization of TRAIL-induced apoptosis in human RC-58T/h/SA#4 cells assessed as Bcl-2 activation at 20 uM after 24 hrs by immunoblotting analysis relative to untreated control. The format is functional. Summed up:
as §3

The nature of experiment [23]: Induction of apoptosis in human RC-58T/h/SA#4 cells assessed as procaspase-8 activation at 20 uM after 24 hrs by immunoblotting analysis relative to untreated control. The class given is functional. The procedure, abridged:
as §3

A short description of experiment [24]: Induction of apoptosis in human RC-58T/h/SA#4 cells assessed as procaspase-9 activation at 20 uM after 24 hrs by immunoblotting analysis relative to untreated control. The class given is functional. Summed up: as §3

As to `CC(C)/C=C/C(=O)c1ccoc1`, the Ratio in experiment [1] was 0.7; in [2], 1.2; in experiment [3] it was 0.9; in experiment [4], 1.2; in experiment [5] it was 1; in experiment [6] it was 1.1. Also, the Ratio amounted to 1.1 in [7]; 1 in experiment [8]; 1.1 in experiment [9]; 1 in [10]; 0.7 in experiment [11]; 2 in [13]. In addition, the Ratio is 1.3 in experiment [14]; 2 in experiment [15]; 2 in experiment [16]; 1.8 in [21]; 0.5 in experiment [22]; 1.2 in experiment [23]. Besides, the Ratio in experiment [24] is listed as 0.8. The Activity entry in the experiment filed under Homo sapiens [12] was “Dose-dependent effect”; in [17], 2%; in [18], 2.5%. The result in the experiment filed under Homo sapiens [19] and in the experiment filed under Homo sapiens [20] was Active.
